In the library only some 3.1% were active in any assay of this set; here they are far more common.
hERG protect = compounds protecting human hERG from proarrhythmic drug block | Q12809 | CHO-hERG, FluxOR thallium flux, dofetilide IC70 present | activation (rescue from dofetilide block), less the hit threshold, % at 10 µM | AID 1511 | hit rate 0.51% among 310,000;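 active = activation above the mean of controls blocked by dofetilide plus 5 SD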;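 note: thallium influx through hERG after potassium depolarization seen as dye fluorescence rise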
KCNK9 block = blocks the human KCNK9 two-pore domain potassium channel | HEK293 KCNK9, FluxOR thallium flux fluorescence; hits give low values | Q9NPC2 | hit rate 1.2% among 310,000 | B-score at 10 µM;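 active = ratio B-score over 3 SD below the library mean, with starting fluorescence within 5 SD of its mean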;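 note: negative B-score means less thallium flux so channel inhibition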
KCNK3 inh = human KCNK3 channel inhibition, primary screen. hit rate 0.84% among 340,000. CHO-KCNK3 thallium flux, FluxOR fluorescence; hits give low values. AID 602410. B-score at 10 µM;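 active = B-score under library mean minus 4 SD, starting fluorescence ratio at most library mean plus 5 SD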;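 note: more negative B-score means stronger inhibition of thallium flux through KCNK3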
Target sequence (O14649 whole entry, looked up): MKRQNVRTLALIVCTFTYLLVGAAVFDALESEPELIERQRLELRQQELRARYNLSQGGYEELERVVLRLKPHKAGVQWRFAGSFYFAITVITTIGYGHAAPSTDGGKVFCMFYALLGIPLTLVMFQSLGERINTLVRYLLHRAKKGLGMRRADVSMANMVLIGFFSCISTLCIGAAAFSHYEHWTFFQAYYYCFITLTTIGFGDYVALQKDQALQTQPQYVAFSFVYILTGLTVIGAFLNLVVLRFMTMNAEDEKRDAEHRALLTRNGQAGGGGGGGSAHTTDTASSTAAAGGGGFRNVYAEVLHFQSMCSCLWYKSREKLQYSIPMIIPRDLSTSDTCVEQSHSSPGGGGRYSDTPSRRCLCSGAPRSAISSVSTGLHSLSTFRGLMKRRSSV
KCNQ1 pot = potentiates or activates the human KCNQ1 potassium channel | B-score at 10 µM | CHO-K1 KCNQ1, thallium flux FluxOR fluorescence; hits give high values | AID 2648 | P51787 | hit rate 0.35% among 310,000;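 active = fluorescence ratio B-score, a plate-corrected score, at least three library SD, with initial intensity B-score within 5 SD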
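Assay system: CHO-K1 cells stably expressing KCNQ1. Medium: assay buffer for compound exposure, DMSO matched across wells. Timing: 37 °C overnight plating, 90-min dark dye load, 20-min compound pretreatment. Signal: kinetic FluxOR fluorescence, 10 s baseline plus 110 s post-stimulus.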
KCNQ1 inh = human KCNQ1 channel inhibition; CHO-K1 KCNQ1, FluxOR thallium flux fluorescence; hits give high values; B-score at 10 µM; hit rate 1.3% among 310,000; AID 2642; P51787;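 active = compounds whose thallium flux B-score, printed positive for inhibition, exceeds three library SD while starting fluorescence stays within three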;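 note: channel opened by potassium depolarization with thallium stimulus after 20 min compound exposure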
* hit, by the source's call; i = inactive; x = not tested or not shown.

SMILES	hERG protect	KCNK9 block	KCNK3 inh	KCNQ1 pot	KCNQ1 inh
NC(=NCCc1ccccc1)c1cccc([N+](=O)[O-])c1	-7	i	i	i	7*
Cc1ccccc1/C=C/c1nc2ccccc2c(=O)n1Cc1ccccc1	-3	i	i	i	i
O=C(COc1ccccc1)NC(=S)Nc1ccc(Br)cn1	-6	i	i	22*	i
CCCCn1c(=N)n(CC(=O)C(C)(C)C)c2ccccc21	-4	i	i	i	i
COc1ccc(C(=O)On2c(-c3ccc(Br)cc3)nc3ccccc3c2=O)cc1	1	i	i	10*	i
Cc1ccc(C)c2sc(NC(=O)c3ccc(N4CCCCC4)c([N+](=O)[O-])c3)nc12	-2	-7.8*	i	i	i
CCCN(CC(=O)Nc1cc(Cl)ccc1Cl)C(=O)c1ccccn1	x	x	i	x	x
Cc1ccc(C)c(S(=O)(=O)/N=C2\C=C(NS(=O)(=O)c3ccccc3)C(=O)c3ccccc32)c1	-17	i	i	i	10*
N#CC1=C(N)SC(N)=C(C#N)C1c1ccc(C(F)(F)F)cc1	-7	i	x	53*	i
O=C1CC(=O)Nc2cc(S(=O)(=O)N3CCOc4ccc(Cl)cc43)ccc2N1	-5	i	i	i	i
COc1ccc2cc(C(=O)NCc3ccccc3)c(=Nc3ccc(C(=O)O)cc3)oc2c1	6.8*	i	i	i	i
COc1cccc(-c2nn(-c3ccccc3)cc2CN(C)Cc2ccno2)c1	-8	i	i	i	i
CCN1C(=O)/C(=C2\SC(=S)N(NC(=O)c3ccccc3O)C2=O)c2ccccc21	-26	i	i	i	10*
COc1ccccc1-n1nnnc1SCC(=O)Nc1ccc(C)c(N)c1	-4	i	i	i	i
Cn1c(=O)c2c(nc(C3CC4C5CCC(C5)C4C3)n2C)n(C)c1=O (stereo not drawn)	x	x	i	x	x
CC(C)(C)NC(=O)CN(Cc1ccccc1)S(=O)(=O)c1ccccc1	-12	i	i	i	i
COc1ccc(Br)cc1/C=C/C(=O)NC(=S)Nc1ccc(CN2CCOCC2)cc1	-19	i	i	i	8*
O=C(NCc1ccc(Cl)cc1)c1n[nH]c([N+](=O)[O-])c1Cl	-11	i	i	i	6*
CCN(C(=O)CSc1nc2ccccc2c(=O)n1-c1ccc(C)cc1)C1CCS(=O)(=O)C1 (stereo not drawn)	-17	i	i	i	i
C=CCOc1ccc(C2OC34CCCCC3C(C#N)(C#N)C2(C#N)C(=N)O4)cc1 (stereo not drawn)	5.6*	i	i	i	i
Cc1cccc(NC(=O)c2ccccc2OCC(=O)c2ccccc2)c1	-12	i	i	i	i
CCN(CC(=O)Nc1cc(Cl)ccc1C)C(=O)c1ccc2c(=O)n3c(nc2c1)CCC3	-5	i	i	i	i
CCOc1ccc(OCCC(=O)OCC(=O)NC2CCCC2)cc1	x	x	i	x	x
CN(Cc1ccccc1F)Cc1cc(=O)oc2cc(O)c(Cl)cc12	-10	i	i	i	i
Cc1ccc(NC(=S)Nc2ccc(S(=O)(=O)N3CCOCC3)cc2)cc1S(=O)(=O)N1CCOCC1	-13	i	i	i	7*
SMILES	hERG protect	KCNK9 block	KCNK3 inh	KCNQ1 pot	KCNQ1 inh
COc1ccc(C)cc1NC(=O)c1cccc(-c2ccc(OC(C)=O)cc2)c1	-6	-8.1*	i	i	i
CCOC(=O)N1CCc2c(sc3c2c(=O)n(Cc2ccccc2)c(=O)n3CC(=O)NCC2CCCO2)C1 (stereo not drawn)	-11	i	i	i	i
Cc1cccc(/C=N/NC(=O)c2ccncc2)n1	-2	i	i	i	i
CCCOC(=O)/C(C(N)=NCc1ccccc1)=C(\O)OCCC	-8	-6.6*	i	i	i
CC(Nc1ncnc2ccccc12)c1ccccc1 (stereo not drawn)	-18	i	i	i	6*
O=C1NC(=S)S/C1=C\c1cccc([N+](=O)[O-])c1	x	x	i	x	x
CC(C)c1ccc(NC(=O)C(c2ccccc2)N(Cc2ccco2)C(=O)CC2NC(=O)NC2=O)cc1 (stereo not drawn)	-10	i	i	i	8*
O=C(NC(NNc1ccc([N+](=O)[O-])cc1)(C(F)(F)F)C(F)(F)F)c1ccc(F)cc1	-12	i	i	i	6*
CCN(CC)C(=O)c1[nH]cnc1C(=O)NCc1ccccc1	x	x	i	x	x
CCCCCOc1ccc(C(C)(O)C(CN2CCOCC2)c2ccccc2)cc1 (stereo not drawn)	-4	i	i	i	i
Cc1cc(=O)oc2cc(OCC(=O)Nc3c(C)n(C)n(-c4ccccc4)c3=O)c(Cl)cc12	x	x	i	x	x
CC(=O)c1ccc(OCCCC(=O)Nc2ccc(S(=O)(=O)N3CCOCC3)cc2)cc1	-11	i	i	i	i
S=c1nc(-c2ccc(Br)cc2)oc2c1CCCC2	14*	i	i	i	i
Cc1ccc(N=Nc2ccc(O)c3ncccc23)cc1	20*	i	i	16*	i
CCC(=O)NC(Nc1sc2c(c1C(=O)OC)CCC2)C(Cl)(Cl)Cl (stereo not drawn)	-6	i	i	i	i
CNC(=O)c1cc(NC(=O)CCn2nc(-c3ccccc3)c3ccccc3c2=O)ccc1OC	-11	i	i	i	i
CC(C)c1ccc(-c2c(NCCc3ccccc3)c(=O)c2=O)cc1	-4	i	i	i	i
O=C(Nc1cc(Oc2ccccc2)cc([N+](=O)[O-])c1)C12CC3CC(C1)CC(n1cnc(Cl)n1)(C3)C2	-24	i	i	i	12*
Cc1cccc(CS(=O)(=O)c2ncc(Cl)c(C(=O)Nc3c(C)cccc3C)n2)c1	-18	-6.7*	i	i	i
Nc1ccc2nc3c(=O)n(CCc4ccccc4)c(=O)[nH]c3nc2c1	-26	i	i	i	8*
CCOC(=O)c1sc(NC(=O)C(CC)Sc2nnc3c4ccccc4n(C(C)C)c3n2)nc1C (stereo not drawn)	x	x	-11*	x	x
CCOC(=O)c1c(CSc2ccc(C)cc2)n(C)c2cc(Br)c(O)c(CN(C)C)c12	-28	i	i	i	i
COc1ccc(NC(=O)C2CCCN(S(C)(=O)=O)C2)cc1OC (stereo not drawn)	-11	i	i	i	i
COc1ccc(Br)cc1CN1CCC(N2CCCC2)CC1	-2	i	i	i	i
C=C[C@@]1(C)CC(=O)[C@]2(O)[C@@]3(C)[C@@H](O)CCC(C)(C)[C@@H]3[C@H](OC(C)=O)[C@H](O)[C@@]2(C)O1	-13	i	i	13*	i
